STAT3 inh-1: STAT3 signaling inhibition; U3A cells, IL-6 STAT3-luciferase reporter, luminescence; host cell line lacks STAT1; 190,000 compounds, 0.89% hits; inhibition, % at 5.5 µM; AID 862;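 active means inhibition above the mean inhibition across all screened compounds plus 3 SD, cut at about 44% in these data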;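 further: 0% = DMSO only wells and 100% = 100 µM nifuroxazide control wells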
STAT3 act-1: increases IL-6 driven STAT3 reporter signal. U3A cells, IL-6 STAT3-luciferase reporter, luminescence; 100% = signal with IL-6 EC80 alone. activation (% of control), % at 5.6 µM. 190,000 compounds, 0.91% hits. AID 871;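 active means activation above the screen-wide mean of compound activation plus 3 SD, cut at about 130% in these data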;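 further: 0% = background luminescence of wells with medium and substrate only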
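Material: STAT3-luciferase reporter U3A cells; Probe or stimulus: IL-6 (33 ng/mL); Incubation: compound pre-incubation 1 h before IL-6, then 6 h stimulation at 37 °C; Technique: luminescence from STAT3-driven luciferase reporter; Evaluation: % activation versus median of IL-6-stimulated wells; Controls: IL-6-only high control.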
TNF necrop inh: blocks TNF-alpha induced death of Jurkat FADD-/- cells | Jurkat FADD-/- TNF necroptosis rescue, ATP luminescence, 24 h; 0 = TNF only, 100 = no-TNF cells | activation (protection from cell death), % at 10 µM | 220,000 compounds, 0.068% hits;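 active means activation, meaning protection from cell death, of at least 50% relative to plate controls; inactive means activation below 50%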;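 further: necroptosis triggered by 40 ng/mL TNF-alpha added together with compound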
STAT1 inh: reduces IFN-gamma driven STAT1 reporter signal. NIH 3T3 STAT1-luciferase reporter, luminescence. inhibition, % at 5.5 µM. 200,000 compounds, 0.35% hits;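 active means inhibition above a set limit, the mean inhibition across all tested compounds plus 3 SD, cut at about 34% in these data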;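 further: 0% = IFN-gamma with DMSO and 100% = IFN-gamma with 300 µM nifuroxazide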
L929 necroptosis: blocks zVAD induced death of L929 cells; L929 zVAD necroptosis rescue, ATP luminescence, 24 h; with zVAD 60 µM; viability rescue, % at 10 µM; 220,000 compounds, 0.38% hits; AID 1377;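 active means activation, scaled between plate controls, above about 75%, limit read from the data; inactive means activation under that limit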;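 further: 0% = zVAD with DMSO and 100% = DMSO alone without zVAD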
STAT3 inh-2: confirmation of STAT3 signaling inhibitors; shares compounds with STAT3 inh-1; U3A cells, IL-6 STAT3 luciferase reporter, luminescence; cell line lacks STAT1; inhibition, % at 5.7 µM; 1,200 compounds, 45% hits; AID 1265;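 active means inhibition above the hit cutoff computed for the primary STAT3 screen, cut at about 44% in these data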;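 further: 0% = IL-6 plus DMSO and 100% = IL-6 plus nifuroxazide control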
NFkB inh 2: inhibits NF-kappaB, counter-screen to STAT3 inhibitors; shares compounds with STAT3 inh-1; HEK293T NF-kB luciferase reporter, TNF-alpha induced; inhibition, % at 5.7 µM; 1,200 compounds, 36% hits;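 active means inhibition above the mean of solvent-only control wells plus 3 SD, cutoff set per campaign, cut at about 13% in these data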;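 further: 0% = TNF-alpha with DMSO and 100% = TNF-alpha with MG high control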
STAT1 inh STAT3c: inhibits STAT1, counter-screen to STAT3 inhibitors; shares compounds with STAT3 inh-1; NIH 3T3 STAT1-luciferase reporter, IFN-gamma induced, luminescence; inhibition, % at 5.7 µM; 1,200 compounds, 27% hits;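 active means inhibition above the mean plus 3 SD of solvent-only control wells, limit set per screening run, cut at about 16% in these data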;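 further: 0% = DMSO with IFN-gamma and 100% = nifuroxazide control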
STAT3 act-2: STAT3 activation, confirmation assay. potentiation (% of control), % at 5.7 µM. AID 1267. 1,200 compounds, 64% hits. shares compounds with STAT3 act-1. U3A STAT3-luciferase reporter, IL-6 potentiation, luminescence; U3A cells lack STAT1; 100 means same as IL-6 alone;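 active means percent activation of the STAT3 luciferase reporter above a set limit taken from the earlier primary screen, cut at about 130% in these data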;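 further: 0% = background signal of medium plus substrate and 100% = median of IL-6 with DMSO wells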
NFkB act STAT3ct: activates NF-kappaB, counter-screen to STAT3 activators; activation (% of control), % at 5.7 µM; AID 1309; shares compounds with STAT3 act-1; 1,200 compounds, 11% hits; human cells, NF-kappaB reporter activation; in the data active means activation above about 120%;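 further: reporter induced by TNF-alpha stimulation; 100% = median of stimulated DMSO wells and 0% = no signal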
STAT1 act: STAT1 activation in STAT3 activator counter-screen; shares compounds with STAT3 act-1; NIH 3T3 STAT1-luciferase reporter, IFN-gamma, luminescence; activation (% of control), % at 5.7 µM; 1,200 compounds, 13% hits;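 active means activation above the solvent-only control well mean plus 3 SD, set per screening run, cut at about 120% in these data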;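 further: 100% = IFN-gamma with DMSO median signal so 100% means no change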
zVAD death conf: confirmed blocker of zVAD induced death in L929 cells; shares compounds with L929 necroptosis; L929 zVAD-induced necroptosis rescue, ATP luminescence, 24 h; activation (protection from necroptosis), % at 10 µM; 760 compounds, 16% hits; AID 463117;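 active means mean protection from necroptosis of at least 50% over duplicate tests; inactive means mean protection below 50%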;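 further: 0% = cells with zVAD alone and 100% = vehicle cells without zVAD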
An asterisk follows results filed as active; · = no result given. Hits are enriched below; roughly 2.1% of the tested compounds scored in any of these assays.

SMILES	STAT3 inh-1	STAT3 act-1	TNF necrop inh	STAT1 inh	L929 necroptosis	STAT3 act-2	NFkB act STAT3ct	STAT1 act	others
CCn1c(CSc2ncccn2)nnc1SCC(=O)N1CCc2ccccc21	-49.8	148.4*	-4.3	11.0	-0.2	123.0	102.9	94.1
N#C/C(=C\Nc1ccc2cn[nH]c2c1)c1nc(-c2ccccc2)cs1	7.3	95.7	0.8	-13.7	14.0	·	·	·
Cc1ccnc(NC(=O)Nc2cccc(F)c2)c1	46.4*	62.1	7.4	-41.1	92.0*	·	·	·	STAT3 inh-2=-7.1;NFkB inh 2=-28.1;STAT1 inh STAT3c=-130.4;zVAD death conf=32.4
COc1ccccc1NC(=O)Cn1c(CCC(=O)O)ccc1-c1ccccc1	-1.8	104.5	0.6	3.7	18.1	·	·	·
Cc1cccc(NC(=O)Nc2cccc(F)c2)n1	5.8	99.6	-0.9	-26.8	44.3	·	·	·
CN1CCc2c(sc3ncn4nc(-c5ccccc5O)nc4c23)C1	-97.8	181.9*	0.3	-6.1	0.0	164.5*	106.6	100.5
CCOC(=O)C1=C(NC(=S)NC(=O)c2ccccc2)c2ccccc2CC1C(C)C (centres undefined)	-41.3	139.1*	-12.5	-3.7	-0.1	126.4	73.7	105.3
CCCCOC(=O)Nc1nc2ccc(OC)cc2s1	15.0	89.8	3.4	-20.6	0.6	·	·	·
O=C(NCCN1CCCCC1)/C(=N\O)c1ccccc1	0.0	102.5	0.4	11.1	0.2	·	·	·
CCNc1nc(NC(C)(C)C)nc(SC(C(C)=O)C(C)=O)n1	-44.0	140.5*	2.5	-2.8	5.9	118.5	117.1	109.9
COc1ccccc1/C=C/C(=O)OC(C)CN1CCOCC1 (centres undefined)	-6.6	111.2	-2.8	-7.7	-0.2	·	·	·
COc1ccc(NS(=O)(=O)c2ccc(NC(=S)NC(=O)c3cccc(F)c3)cc2)nn1	0.2	102.1	2.0	1.0	1.1	·	·	·
CCN(CC)CCCNC(=O)C1CCCN(c2nnc(N3CCCC3=O)s2)C1 (centres undefined)	1.1	104.0	-0.1	-2.2	-0.6	·	·	·
O=C(Cc1cnc2ncnn2c1)N1CCc2c([nH]c3ccccc23)C1c1ccccc1F (centres undefined)	-49.1	144.2*	-0.3	8.4	-0.5	140.2*	104.0	102.0
O=C(Nc1cccc(F)c1)c1c(O)c2cccc3c2n(c1=O)CCC3	-46.0	142.1*	-1.4	4.1	0.2	143.3*	97.7	93.4
O=C(NC1CCCCCCC1)c1cc(COc2ccc3ncccc3c2)on1	79.4*	36.6	-6.3	30.0	76.4*	·	·	·	STAT3 inh-2=75.1*;NFkB inh 2=26.6*;STAT1 inh STAT3c=17.2*;zVAD death conf=-0.4
COc1ccc(OC)c(NC(=O)Cn2cc(C#N)c3ccccc32)c1	-8.1	109.4	0.3	3.1	-1.6	·	·	·
COc1ccc2[nH]c(=O)c3c(c2c1)OC(C)(C)C=C3	-41.1	136.8*	8.9	4.0	41.6	126.4	85.5	102.5
Cc1ccc(CNC(=O)C2CC(c3ccccc3[N+](=O)[O-])=NO2)cc1 (centres undefined)	-52.1	156.1*	-0.9	-4.3	0.4	174.2*	108.0	112.3

High-throughput results (PubChem)
